Screens (PubChem)
Rows were chosen to be rich in hits. Some 27% of all compounds tested hit in one or more screens of this group.
CYP2C19 inhib: human CYP2C19 inhibition. P33261. CYP2C19 Supersomes, luciferin-H EGE luminescence, 30 min. inhibition, % at 5 µM. hit rate 21% among 96,000;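 active means CYP2C19 inhibition above a set limit at 5 µM in the primary screen, cut at about 50% in these data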
Target sequence (P33261 whole entry, looked up): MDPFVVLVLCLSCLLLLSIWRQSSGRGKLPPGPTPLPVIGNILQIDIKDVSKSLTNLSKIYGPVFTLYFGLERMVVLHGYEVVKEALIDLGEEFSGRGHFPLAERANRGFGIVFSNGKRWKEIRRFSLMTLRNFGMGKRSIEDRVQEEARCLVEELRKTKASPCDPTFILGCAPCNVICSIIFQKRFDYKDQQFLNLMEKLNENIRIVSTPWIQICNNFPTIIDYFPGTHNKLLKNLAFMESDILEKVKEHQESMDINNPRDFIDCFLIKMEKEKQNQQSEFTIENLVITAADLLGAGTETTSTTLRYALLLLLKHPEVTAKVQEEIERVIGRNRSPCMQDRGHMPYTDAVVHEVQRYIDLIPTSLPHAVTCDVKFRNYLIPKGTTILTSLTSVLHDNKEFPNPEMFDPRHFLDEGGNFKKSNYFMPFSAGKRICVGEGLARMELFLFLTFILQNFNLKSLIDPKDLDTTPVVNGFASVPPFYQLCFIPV
Rev-RRE block: inhibitors of HIV-1 Rev-RRE RNA interaction; P05866; AID 704; hit rate 0.79% among 97,000; Rev peptide-RRE RNA binding, FRET; inhibition, % at 8 µM;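 active means inhibition above the screen-wide mean plus 3 SD, cut at about 35% in these data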
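Material: labelled RRE RNA duplex and labelled Rev peptide / Buffer or medium: HEPES pH 7.5 salt buffer with EDTA / Compound dosing: single point, 8 µM final nominal compound concentration / Benchmarks: DMSO low control, neomycin B high control / Timing: 5 min preincubation and 15 min binding, 25 °C / Technique: FRET fluorescence readout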
CYP2C9 inhib: inhibitors of human CYP2C9 | P11712 | CYP2C9 Supersomes, luciferin-H conversion, luminescence | inhibition, % at 5 µM | hit rate 20% among 96,000 | AID 777;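 active means blocking of liver enzyme CYP2C9 beyond about 50% at 5 µM, limit read from the data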
CYP2C19 activ: activators of human cytochrome P450 2C19. P33261. recombinant CYP2C19, luciferin-H EGE luminescence; active compounds read high; 0 = fully inhibited enzyme, 1 = untreated enzyme. activation factor at 5 µM. 96,000 tested, under 10 active. AID 1025;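 active means activation factor of at least 2 at 5 µM in the primary screen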
CYP2C9 act: CYP2C9 (human) activation | recombinant CYP2C9, luciferin-H conversion, luminescence; active compounds read high; factor 1 = untreated enzyme, 0 = blocked | P11712 | hit rate 1.4% among 96,000 | activation factor at 5 µM;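 active means activation factor of 2 or more for CYP2C9 at a 5 µM dose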
Cav32 inh: human Cav3.2 channel inhibition, primary screen | O95180 | Cav3.2-expressing cells, Fluo-4 calcium fluorescence FDSS; active compounds read low | B-score at 10 µM | hit rate 4% among 100,000 | AID 449739;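 active means single-dose well whose peak fluorescence ratio is a statistical outlier from its plate by either plate-standardised score or position-corrected B-score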
Hits are given with their value; - = inactive; . = no result given.

SMILES	CYP2C19 inhib	Rev-RRE block	CYP2C9 inhib	CYP2C19 activ	CYP2C9 act	Cav32 inh
Cc1cc(C)nc(NS(=O)(=O)c2ccc(NC(=O)COc3ccccc3)cc2)n1	-	-	-	-	-	-
NC(=O)NC(CCC(=O)O)C(=O)O (configuration not stated)	.	.	.	.	.	-
CC1CCCC(C)N1CC(C)(C)NS(=O)(=O)c1ccc(Cl)cc1 (configuration not stated)	84	-	-	-	-	-
Cn1c(=O)[nH]c(=O)c2c1nc(NCCc1ccccc1)n2CC(O)COc1ccccc1 (configuration not stated)	-	-	-	-	-	-
CCc1ccc(C(=O)N2CCCC2)s1	-	-	-	-	-	-
CN1CC=C2C(C#N)=C(N)C(C#N)(C#N)[C@H](c3cccc(Cl)c3)C2C1 (some centres not stated)	-	64	-	-	-	-
COC(=O)CSc1ccc2nnc(-c3ccc(F)cc3)n2n1	-	-	-	-	-	-
Cc1ccc(NC(=O)/C(=C\C=C\c2ccccc2)NC(=O)c2ccccc2)cc1	-	-	68	-	-	-5.3
O=C(Nc1ccc2c(c1)CCC2)C1CCCN(c2ncccn2)C1 (configuration not stated)	-	-	-	-	-	-
COC(=O)c1ccc(CN2[C@H](C(=O)OC)C[C@@]3(O)[C@@H](O)[C@@H](O)[C@@H](O)C[C@@H]23)cc1	.	.	.	.	.	-
CC(=O)N1CCn2c3c(c(=O)c4cc(C)ccc42)CCC31 (configuration not stated)	-	.	-	-	-	-
Cn1c(Sc2nc3ccccc3n2C)nc2ccccc21	94.8	-	53.0	-	-	-
COc1ccc(S(=O)(=O)O/N=C2\CCCc3ccccc32)cc1	-	-	-	-	-	.
Cc1ccc(S(=O)(=O)N2CCOCC2)cc1NC(=O)Cn1ccsc1=N	-	-	-	-	-	.
Cc1ccccc1-c1nc(Cc2ccccc2)no1	-	-	-	-	-	-
Cc1cccc2cc(CN(CC3CCCO3)C(=O)c3ccco3)c(=O)[nH]c12 (configuration not stated)	-	-	-	-	-	-
O=C(CCCOc1ccccc1)Nc1ccncc1	99	.	97	-	-	-
CCCC1(C(=O)O)NC(c2cccc(OC)c2O)C2C(=O)N(c3ccccc3)C(=O)C21 (configuration not stated)	-	-	-	-	-	-
CC(C)CCNS(=O)(=O)c1ccc(-c2ccc(S(=O)(=O)NCCC(C)C)cc2)cc1	-	-	-	-	-	-
N#Cc1nc(-c2ccco2)oc1NCCc1ccccc1	96	-	75	-	-	-
Cc1ccc(NS(=O)(=O)c2ccc(NC(=O)c3ccc(Br)o3)cc2)c(C)c1	-	-	66.8	-	-	-
Cc1cc(C)c2oc(=O)cc(CN3CCN(Cc4ccc5c(c4)OCO5)CC3)c2c1	-	-	-	-	-	.
Cc1cc2cc(C=O)c(Cl)nc2cc1C	-	-	-	-	-	-5.9
COc1ccc(NC(=O)C(CC(C)C)NC(=O)c2ccccc2C)cn1 (configuration not stated)	53.9	-	51.6	-	-	-
CCCCn1c(N)c(N(CC(C)C)C(=O)CN(C)Cc2cccc(OC)c2)c(=O)[nH]c1=O	56	-	-	-	-	-
SMILES	CYP2C19 inhib	Rev-RRE block	CYP2C9 inhib	CYP2C19 activ	CYP2C9 act	Cav32 inh
C/C(=N\OC(=O)c1ccc(OC(C)C)cc1)c1ccc(C)c(C)c1	56	-	56	-	-	-
COCCCNC(=O)c1c(-c2ccccc2)noc1C	-	-	-	-	-	-
CCOC(=O)c1c(CSC(=N)N)n(-c2ccc(C)cc2)c2cc(Br)c(OC(C)=O)cc12	-	-	65	-	-	-5.6
CCOC(=O)C1C(=O)Nc2nc3ccccc3n2C1C(C)C (configuration not stated)	-	-	-	-	-	-
COc1ccccc1NC(=O)Cc1noc(CSc2cc(C)c3ccccc3n2)n1	93	-	-	-	-	-7
Cn1c(SCC(N)=O)nnc1C1CCN(C(=O)NCc2ccccc2)CC1	-	-	-	-	-	-
C[C@H]1C[C@@H]2[C@H]([C@@H](O)C[C@@]3(C)[C@H]2CC[C@]3(O)C(=O)CO)[C@@]2(C)C=CC(=O)C=C12	.	.	.	.	.	-
COc1ccc(-c2cc(C(F)(F)F)n3nc(C(=O)NCc4ccco4)cc3n2)cc1	-	-	-	-	-	-
COC(=O)c1ccsc1NC(=O)CN1CCN(c2ccc(F)cc2)CC1	91.4	-	90.7	-	-	-
O=C(c1ccc(F)cc1)N1CCN(Cc2ccccc2Br)CC1	97.5	-	68.9	-	-	-
Cc1cc(C)c(S(=O)(=O)NCCn2ccc3ccccc32)c(C)c1	-	-	87	-	-	-
CCOC(=O)c1nnn(-c2ccccc2)c1C	.	-	.	.	.	-
